From ChEMBL document CHEMBL2021762, “Derivatives of 8-hydroxyquinoline--antibacterial agents that target intra- and extracellular Gram-negative pathogens” (Bioorg Med Chem Lett, 2012) come the findings set out here.

The subject of data set [1] is Yersinia pseudotuberculosis. The data set is described as follows: Inhibition of type 3 secretion in Yersinia pseudotuberculosis at 100 uM by reporter gene assay. The procedure, abridged:
(§1)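 Y. pseudotuberculosis T3S-linked reporter-gene screen, luminescence read on filter-based plate reader; compounds added from DMSO solutions. Tested at 10, 20, 50 and 100 µM, expressed as percent inhibition. EC50 taken from dose-response curves. Activity also checked with detergent present to exclude aggregation.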
In general terms: Reporter assays use an easily measured gene product as a stand-in for the process of interest.

Data set [2] relates to Yersinia pseudotuberculosis. As to the kind of experiment: Inhibition of type 3 secretion in Yersinia pseudotuberculosis at 50 uM by reporter gene assay. A digest of the protocol:
as §1

For data set [3], the system named is Yersinia pseudotuberculosis. As to the kind of experiment: Inhibition of type 3 secretion in Yersinia pseudotuberculosis at 20 uM by reporter gene assay. A digest of the protocol:
as §1

Data set [4] concerns Yersinia pseudotuberculosis. The data set is described as follows: Inhibition of type 3 secretion in Yersinia pseudotuberculosis at 10 uM by reporter gene assay. The procedure, abridged:
as §1

Data set [5] has as its system Chlamydia trachomatis. The data set is described as follows: Antibacterial activity against Chlamydia trachomatis infected in HeLa cells. It is filed as functional. The procedure, abridged: (§2)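 HeLa cells infected with C. trachomatis […] and incubated with compound in a dilution series, with a DMSO-treated control. Chlamydial inclusions are immunostained green and HeLa cells counterstained red. Inclusion size and number and HeLa cell morphology are judged by fluorescence microscopy. MIC is read from the absence of visible inclusions.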

A short description of data set [6]: Cytotoxicity against human HeLa cells assessed as cell viability at 2 time MIC. Particulars: read-out: Activity. It is filed as cell-based.
Data set [7] deals with Tyrosine-protein phosphatase YopH (Yersinia pseudotuberculosis serotype I (strain IP32953)) (UniProt P08538). As to the kind of experiment: Inhibition of Yersinia pseudotuberculosis phosphatase activity of secreted YopH at 10 uM. A digest of the protocol:
(§3)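 Phosphatase activity of YopH secreted by Y. pseudotuberculosis, measured at 10, 20, 50 and 100 µM; expressed as percent inhibition. Some runs used HCl salt form.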

Data set [8] has as its system Chlamydia trachomatis. As to the kind of experiment: Antibacterial activity against Chlamydia trachomatis infected in HeLa cells at 50 uM up to 6 hrs. It is filed as functional, organism-based.
Data set [9] concerns Yersinia pseudotuberculosis. As to the kind of experiment: Antibacterial activity against T3S deficient Yersinia pseudotuberculosis infected in mouse J774 cells assessed as increase of host cell viability at 3.1 to 25 uM. It is filed as functional, organism-based. A digest of the protocol: (§4)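 J774 macrophages infected with Y. pseudotuberculosis, wild-type (pIB102) or T3S-deficient mutant (pIB604); uninfected control included. Viability read with CalceinAM fluorescence (green conversion in healthy cells). 100% = uninfected cells given DMSO alone.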

The subject of data set [10] is Yersinia pseudotuberculosis. The data set is described as follows: (§5) Inhibition of type 3 secretion in Yersinia pseudotuberculosis by reporter gene assay. A digest of the protocol: as §1
Data set [11] is described as follows: as §5. The procedure, abridged:
as §1

The next data set concerns J774. The data set is described as follows: Cytotoxicity against mouse J774 cells assessed as cell viability at 3.1 to 25 uM. Particulars: j774, 25 µM. It is filed as cell-based.
Data set [12] concerns Yersinia pseudotuberculosis. As to the kind of experiment: Antibacterial activity against wild type Yersinia pseudotuberculosis infected in mouse J774 cells assessed as increase of host cell viability at 3.1 to 25 uM. It is filed as functional, organism-based. A digest of the protocol: as §4
For data set [13], the target named is Tyrosine-protein phosphatase YopH (Yersinia pseudotuberculosis serotype I (strain IP32953)) (UniProt P08538). As to the kind of experiment: Inhibition of Yersinia pseudotuberculosis phosphatase activity of secreted YopH at 50 uM. The procedure, abridged:
as §3

Data set [14] has the same target. The data set is described as follows: Inhibition of Yersinia pseudotuberculosis phosphatase activity of secreted YopH. The procedure, abridged:
as §3

Data set [15] has the same target. The data set is described as follows: Inhibition of Yersinia pseudotuberculosis phosphatase activity of secreted YopH at 20 uM. The procedure, abridged: as §3
Data set [16] shares this target. The data set is described as follows: Inhibition of Yersinia pseudotuberculosis phosphatase activity of secreted YopH at 100 uM. A digest of the protocol: as §3
Data set [17] relates to Chlamydia trachomatis. The data set is described as follows: Antibacterial activity against Chlamydia trachomatis infected in HeLa cells at 100 uM up to 6 hrs. It is filed as functional, organism-based.
For data set [18], the system named is Chlamydia trachomatis. As to the kind of experiment: Antibacterial activity against Chlamydia trachomatis infected in HeLa cells assessed as reduction of inclusions size at 1.56 uM by fluorescence microscopy analysis. It is filed as functional, organism-based. A digest of the protocol: as §2
In data set [19] the test system is HeLa. As to the kind of experiment: Cytotoxicity against human HeLa cells assessed as visible inclusions by fluorescence microscopy. It is filed as cell-based. A digest of the protocol:
as §2

The subject of data set [20] is HeLa. The data set is described as follows: Cytotoxicity against human HeLa cells assessed as change in morphology by fluorescence microscopy. It is filed as cell-based. A digest of the protocol: as §2

SMILES strings stand for the structures. pEC50: −log10 of the molar value. In brackets after ≈: the same amount, converted by molar mass. Several values for one entry are separate records, joined by “and”; a condition that tells them apart may be missing. Identical values can stand only once. Activity calls are given as the source filed them. No cut-off for these calls is given here.

Tyrosine-protein phosphatase YopH (Yersinia pseudotuberculosis serotype I (strain IP32953)), sequence (P08538 whole entry): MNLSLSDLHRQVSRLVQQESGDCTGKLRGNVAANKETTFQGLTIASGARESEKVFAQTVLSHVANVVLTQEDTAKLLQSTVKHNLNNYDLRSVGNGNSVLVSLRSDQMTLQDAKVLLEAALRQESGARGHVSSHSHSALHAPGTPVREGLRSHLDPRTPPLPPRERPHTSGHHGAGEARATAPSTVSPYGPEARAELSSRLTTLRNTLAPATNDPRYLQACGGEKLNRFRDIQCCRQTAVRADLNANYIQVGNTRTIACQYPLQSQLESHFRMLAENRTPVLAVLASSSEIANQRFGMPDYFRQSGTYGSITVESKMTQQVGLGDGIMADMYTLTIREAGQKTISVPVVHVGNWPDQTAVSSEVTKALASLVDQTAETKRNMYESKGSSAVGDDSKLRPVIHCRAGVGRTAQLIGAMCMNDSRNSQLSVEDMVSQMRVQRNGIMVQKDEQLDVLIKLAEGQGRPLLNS

In the case of `O=[N+]([O-])c1ccc(O)c(CN2CCN(c3ccccc3)CC2)c1`, the inhibition result in [1], in data set [2], in data set [3] and in data set [4] was “inactive” each time.

In the case of `Oc1c(CN2CCN(c3ccccc3)CC2)cc(Cl)c2cccnc12`, in data set [2], the inhibition is 14% and 22%. In addition, the inhibition result in [3] and in [4] was “inactive” in each case.

With `CCOc1ccccc1N1CCN(Cc2cc(Cl)c3cccnc3c2O)CC1`, the inhibition came to 89% in data set [1] and 37% in data set [2]. In addition, the inhibition result in data set [3] and in data set [4] was “inactive” each time.

With `Oc1c(CN2CCN(c3ccc(F)cc3)CC2)ccc2cccnc12`, the inhibition in [1] came to 95%; in [2] it was 58%. Moreover, the inhibition entry in data set [3] and in data set [4] was “inactive” throughout.

Turning to `COc1ccccc1N1CCN(Cc2cc([N+](=O)[O-])c3cccnc3c2O)CC1`, the inhibition was 85% in [1], 77% in data set [2] and 25% in data set [3]. Moreover, the inhibition entry in data set [4] was “inactive”.

For `Oc1c(CN2CCN(c3ccc(F)cc3)CC2)cc(Br)c2cccnc12`, the results for the inhibition in data set [1] and in data set [2] were 89% and 78%, respectively. Besides, the inhibition result in data set [3] and in data set [4] was “inactive” each time.

For `Cc1cccc(N2CCN(Cc3cc(Br)c4cccnc4c3O)CC2)c1`, the inhibition in data set [1] came to 81%; in [2] it was 41%. For the same molecule, the inhibition result in [3] and in [4] was “inactive” throughout.

For `CC1CN(Cc2cc([N+](=O)[O-])c3cccnc3c2O)CC(C)O1` (stereo not drawn), the values for the inhibition in data set [1] and in data set [2] were 93% and 76%, respectively. Further, the inhibition result in data set [3] and in data set [4] was “inactive” throughout.

On to `COc1c(CN2CCN(c3ccccc3)CC2)cc(Br)c2cccnc12`, for which the inhibition result in data set [1], in data set [2], in data set [3] and in data set [4] was “inactive” in each case.

In the case of `Oc1c(CN2CCCCC2)cc(Cl)c2cccnc12`, the results for the inhibition in data set [1] and in data set [2] were 12% and 8%, respectively. Besides, the inhibition result in [3] and in [4] was “inactive” in each case.

In the case of `Oc1c(CN2CCN(c3ccc(F)cc3)CC2)cc(Cl)c2cccnc12`, the inhibition in [1] turned out to be 97%; in data set [2] it was 93%. In addition, the inhibition entry in [3] and in data set [4] was “inactive” each time.

`O=[N+]([O-])c1cc(CN2CCC(c3ccccc3)C2)c(O)c2ncccc12` (racemic) showed a minimum inhibitory concentration (MIC) in the data set on Chlamydia trachomatis [5] of 12.5 µM (≈ 4.37 µg/mL). For the same molecule, the viability in [6] was determined as 92.1%. The inhibition in data set [7] is 47%; in data set [10] it was “Dose-dependent effect”; in data set [13] it was 68%; in data set [1], 98%; in [14], “Dose-dependent effect”; in [2], 95%. Further, the inhibition in data set [3] was found to be 79%; in data set [4], 54%; in [15] it was 64%; in data set [16], 69%. Besides, the result (in the data set on Chlamydia trachomatis [8]; in data set [9]) was inactive. This molecule had a negative logarithm of the EC50 (pEC50) in data set [11] of 4.84. In addition, the Activity result in the data set on J774 is listed as “Toxic”. Also, the result in [12] was Active.

`O=[N+]([O-])c1cc(CN2CCN(c3ccccc3)CC2)c(O)c2ncccc12` returned an MIC in the data set on Chlamydia trachomatis [5] of 25 µM (≈ 9.11 µg/mL). Moreover, the viability in data set [6] is 66.3%. The inhibition in [7] was 49%; in data set [10] it was “Dose-dependent effect”; in data set [13], 77%; in data set [1], 97%; in [14], “Dose-dependent effect”; in data set [2], 94%. The inhibition in [3] stood at 88%; in data set [4], 66%; in [15], 73%; in data set [16], 79%. The result (in data set [9]; in the data set with Chlamydia trachomatis [17]) was inactive. For the same molecule, in data set [11], the pEC50 was 4.91. Moreover, the Activity result in the data set on J774 was “Toxic”. Also, the result in data set [12] was Active.

Take `COc1c(CN2CCN(c3ccccc3)CC2)cc(Cl)c2cccnc12`: the inhibition entry in [1], in data set [2], in [3] and in [4] was “inactive” each time.

With `O=[N+]([O-])c1ccc(O)c(CN2CCN(c3ccc(Cl)cc3)CC2)c1`, the inhibition entry in data set [1], in [2], in data set [3] and in [4] was “inactive” throughout.

In turn, `O=[N+]([O-])c1cc(CN2CCN(c3ccc(F)cc3)CC2)c(O)c2ncccc12` yielded a minimal inhibitory concentration (MIC) against Chlamydia trachomatis [5] of 3.13 µM (≈ 1.2 µg/mL). Moreover, the viability in [6] was found to be 90.2%. Besides, the inhibition in [7] was 17% and 38%; in data set [10] it was “Dose-dependent effect”; in data set [13], 88% and 81%; in data set [14] it was “Dose-dependent effect”; in data set [15] it was 56% and 66%; in data set [16], 94% and 83%. The result (in the data set with Chlamydia trachomatis [18]; in [12]) was Active. For the same molecule, the result (in data set [9]; with Chlamydia trachomatis [17]) was inactive. For the same molecule, the negative logarithm of the EC50 (pEC50) in data set [11] is 5.20. Further, the Activity entry in the data set with J774 is given as “Toxic”; in the data set with HeLa [19], “Non-toxic”; in the data set with HeLa [20] it was “Non-toxic”.

Take `Oc1c(CN2CCN(c3ccccn3)CC2)cc(Cl)c2cccnc12`: the inhibition in data set [1] was 98%; in data set [2], 80%. Besides, the inhibition entry in [3] and in data set [4] was “inactive” each time.

Turning to `CN1CCN(Cc2cc(Cl)c3cccnc3c2O)CC1`, the inhibition in data set [1] is 48%. For the same molecule, the inhibition entry in data set [2], in [3] and in data set [4] was “inactive” throughout.

As for `O=[N+]([O-])c1cc(CN2CCN(c3ccccc3)CC2)c(O)c2ccccc12`, the inhibition result in [1], in data set [2], in data set [3] and in data set [4] was “inactive” each time.

Usually inhibition stands for the drop in the measured response relative to a control, in per cent. For orientation: MIC means the lowest concentration that inhibits growth of the organism. A low value points to greater potency. One may read the pEC50 as the EC50 on a negative log10 scale, so that one unit is a factor of ten. A low value points to a large EC50.
